The values below come from ChEMBL document CHEMBL1148289, “Computer-aided design, synthesis, and anti-HIV-1 activity in vitro of 2-alkylamino-6-[1-(2,6-difluorophenyl)alkyl]-3,4-dihydro-5-alkylpyrimidin-4(3H)-ones as novel potent non-nucleoside reverse transcriptase inhibitors, also active against the Y181C variant” (J Med Chem, 2004).

Where only a bound is given, the exact number is not on record here.

For orientation: EC50 means the concentration giving half of the maximal effect. Read a high EC50 as weaker potency. For orientation: IC50 means the concentration that gives 50% inhibition. Higher therefore signals a need for much substance. Broadly, the CC50 is the concentration at which the toxic effect on the cells reaches its halfway point.

The subject of the first assay is MT4. Kind of assay: Effective dose required to achieve protection of MT-4 cells from Y181C HIV-1 induced cytopathogenicity. In kind it is functional, cell-based. The conditions noted are these: Homo sapiens. Put shortly: (§1)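 MT-4 cells (1 × 10^4/well) in RPMI 1640 with 10% FCS, infected with 100 CCID50 of HIV-1 (IIIB wild type or Y181C), compounds from DMSO stock diluted in medium at various concentrations. After 4 days at 37 °C, viable cells counted by MTT. EC50 is the dose giving 50% protection from virus cytopathicity. Mean of at least two experiments.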
Background: Damage to the host cells serves as the signal in cytopathic effect assays.
`Cc1c(C(C)c2c(F)cccc2F)nc(NC2CCCC2)[nH]c1=O` (stereo not drawn) came in with an EC50 of 160 nM.

The compound `Cc1c(C(C)c2c(F)cccc2F)nc(SC2CCCC2)[nH]c1=O` (stereo not drawn) came in with an EC50 of 200 nM.

Turning to `Cc1ccnc2c1NC(=O)c1cccnc1N2C1CC1` [NEVIRAPINE], the concentration for a half-maximal effect (EC50) is more than 30000 nM.

Another assay concerns MT4. Put plainly: Effective dose required to achieve protection of MT-4 cells from wild type IIIB HIV-1 induced cytopathogenicity. In kind it is functional, cell-based. As to conditions: Homo sapiens. Put shortly:
as §1
With `Cc1c(C(C)c2c(F)cccc2F)nc(NC2CCCC2)[nH]c1=O` (stereo not drawn), the EC50 came to 30 nM.

Regarding `Cc1c(C(C)c2c(F)cccc2F)nc(SC2CCCC2)[nH]c1=O` (stereo not drawn), the EC50 was 15 nM.

A further assay has as its system MT4. Put plainly: Effective dose required to achieve protection of MT-4 cells from HIV-1 induced cytopathogenicity. In kind it is functional, cell-based. The conditions noted are these: Homo sapiens. In a few lines:
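MT-4 cells (RPMI 1640, 10% FCS, 37 °C, 5% CO2), 1 × 10^4 per well, were infected with 100 CCID50 of HIV-1 IIIB in the presence of graded compound concentrations. Compounds came from 200 mM DMSO stocks diluted into medium. After 4 days at 37 °C, viable cells were counted by MTT. The value is the dose giving 50% protection, as a mean of at least two experiments.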
`CC(c1cc(=O)[nH]c(SC2CCCC2)n1)c1c(F)cccc1F` (stereo not drawn): the midpoint of the response, the EC50, lay at 30 nM.

In turn, `Cc1c(Cc2c(F)cccc2F)nc(NC2CCCC2)[nH]c1=O` registered a half-maximal effective concentration (EC50) of 20 nM.

Turning to `CC(c1cc(=O)[nH]c(NC2CCCC2)n1)c1c(F)cccc1F` (stereo not drawn), a half-maximal effect (EC50) was put at 30 nM.

The compound `Cc1c(C(C)c2c(F)cccc2F)nc(NC2CCCC2)[nH]c1=O` (stereo not drawn) had an EC50 of 20 nM.

`Cc1c(C(C)c2c(F)cccc2F)nc(SC2CCCC2)[nH]c1=O` (stereo not drawn) had a half-maximal effective concentration (EC50) of 6 nM.

`O=c1cc(Cc2c(F)cccc2F)nc(NC2CCCC2)[nH]1` returned an EC50 of 90 nM.

The target in the next assay is Human immunodeficiency virus type 1 reverse transcriptase (Human immunodeficiency virus 1, UniProt Q72547). Kind of assay: Inhibitory concentration required to inhibit the HIV-1 reverse transcriptase activity.
Details: not given
Put shortly:
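Purified recombinant HIV-1 RT, RNA-dependent polymerase activity. Template/primer poly(rC)-oligo(dG)12–18 at 0.5 OD260 unit/mL, with [3H]dGTP. Incubated 30 min at 37 °C, then acid-insoluble radioactivity counted on glass fiber filters. IC50 is the dose halving activity. Mean of at least two experiments.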
Regarding `CC(c1cc(=O)[nH]c(SC2CCCC2)n1)c1c(F)cccc1F` (stereo not drawn), it took 30 nM to reach half-maximal inhibition (IC50).

Consider `Cc1c(Cc2c(F)cccc2F)nc(NC2CCCC2)[nH]c1=O`, for which half-maximal inhibition (IC50) was put at 30 nM.

As for `CC(c1cc(=O)[nH]c(NC2CCCC2)n1)c1c(F)cccc1F` (stereo not drawn), the IC50 came out at 40 nM.

`Cc1c(C(C)c2c(F)cccc2F)nc(NC2CCCC2)[nH]c1=O` (stereo not drawn): the midpoint of inhibition, the IC50, lay at 35 nM.

Take `O=c1cc(Cc2c(F)cccc2F)nc(NC2CCCC2)[nH]1`: half-maximal inhibition (IC50) required 70 nM.

Test system in another assay: not listed separately
Put plainly: Ratio of CC50 to that EC50 in mock infected cells.
Details: not given
In kind it is functional. In a few lines:
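Selectivity index is the ratio of CC50 (mock-infected MT-4 viability, MTT, 4 days) to EC50 (protection of HIV-1 IIIB-infected MT-4 cells, MTT, 4 days), both from parallel assays.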
On to `CC(c1cc(=O)[nH]c(SC2CCCC2)n1)c1c(F)cccc1F` (stereo not drawn), for which the Selectivity index is given as more than 6666.

For `Cc1c(Cc2c(F)cccc2F)nc(NC2CCCC2)[nH]c1=O`, the Selectivity index is more than 10000.

With `CC(c1cc(=O)[nH]c(NC2CCCC2)n1)c1c(F)cccc1F` (stereo not drawn), the Selectivity index stood at 3500.

In the case of `Cc1c(C(C)c2c(F)cccc2F)nc(NC2CCCC2)[nH]c1=O` (stereo not drawn), the Selectivity index worked out at 4500.

Regarding `Cc1c(Cc2c(F)cccc2F)nc(SC2CCCC2)[nH]c1=O`, the Selectivity index is more than 2500.

For the compound `Cc1c(C(C)c2c(F)cccc2F)nc(SC2CCCC2)[nH]c1=O` (stereo not drawn), the Selectivity index is reported as more than 33333.

`CCOCn1c(Cc2ccccc2)c(C(C)C)c(=O)[nH]c1=O` [EMIVIRINE]: the Selectivity index came out at 6666.

Turning to `O=c1cc(Cc2c(F)cccc2F)nc(SC2CCCC2)[nH]1`, the Selectivity index is recorded as more than 2500.

Take `O=c1cc(Cc2c(F)cccc2F)nc(NC2CCCC2)[nH]1`: the Selectivity index is more than 2222.

The next assay relates to MT4. Kind of assay: Cytotoxic concentration required to reduce the viability of mock-infected MT-4 cells. In kind it is functional. The conditions noted are these: Homo sapiens. Put shortly: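 Mock-infected MT-4 cells, 1 × 10^4 per well, were exposed to graded compound concentrations in parallel with the antiviral assay. Compounds came from 200 mM DMSO stocks diluted into medium. After 4 days at 37 °C, viability was measured by MTT. The value is the dose reducing viability by 50%, as a mean of at least two experiments.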
`CC(c1cc(=O)[nH]c(SC2CCCC2)n1)c1c(F)cccc1F` (stereo not drawn) had a CC50 of more than 200000 nM.

`Cc1c(Cc2c(F)cccc2F)nc(NC2CCCC2)[nH]c1=O` registered a CC50 of more than 200000 nM.

As for `CC(c1cc(=O)[nH]c(NC2CCCC2)n1)c1c(F)cccc1F` (stereo not drawn), the CC50 was found to be 76000 nM.

As for `Cc1c(C(C)c2c(F)cccc2F)nc(NC2CCCC2)[nH]c1=O` (stereo not drawn), the CC50 is 90000 nM.

For `Cc1c(Cc2c(F)cccc2F)nc(SC2CCCC2)[nH]c1=O`, the 50% cytotoxic concentration (CC50) is more than 200000 nM.

As for `Cc1c(C(C)c2c(F)cccc2F)nc(SC2CCCC2)[nH]c1=O` (stereo not drawn), the half-maximal cytotoxic concentration (CC50) is more than 200000 nM.

Compound `CCOCn1c(Cc2ccccc2)c(C(C)C)c(=O)[nH]c1=O` [EMIVIRINE] displayed a cytotoxic concentration (CC50) of 200000 nM.

`O=c1cc(Cc2c(F)cccc2F)nc(SC2CCCC2)[nH]1` gave a cytotoxic concentration (CC50) of more than 200000 nM.

`O=c1cc(Cc2c(F)cccc2F)nc(NC2CCCC2)[nH]1` gave a CC50 of more than 200000 nM.

Test system in the next assay: not listed separately
Kind of assay: Ratio of wild type IIIB to that of Y181C HIV-1 induced cytopathogenicity. In kind it is functional.
Details: not given
Consider `Cc1c(C(C)c2c(F)cccc2F)nc(NC2CCCC2)[nH]c1=O` (stereo not drawn), for which the Ratio amounted to 5.3.

`O=C1Nc2ccc(Cl)cc2[C@@](C#CC2CC2)(C(F)(F)F)O1`: the Ratio worked out at 6.

For the compound `Cc1c(C(C)c2c(F)cccc2F)nc(SC2CCCC2)[nH]c1=O` (stereo not drawn), the Ratio is 13.

Take `Cc1ccnc2c1NC(=O)c1cccnc1N2C1CC1` [NEVIRAPINE]: the Ratio was more than 81.
